From publication PMC7557999 (ACS Omega, 2020)

Tests used:
SHP2 = target: T1, SHP2 (Homo sapiens, UniProt Q06124); assay: PTP activity assay; type: biochemical; conditions: for inhibition type (Lineweaver–Burk plot), SHP2: Lineweaver–Burk plot analysis
T1 sequence (Q06124 247-517 limits assumed): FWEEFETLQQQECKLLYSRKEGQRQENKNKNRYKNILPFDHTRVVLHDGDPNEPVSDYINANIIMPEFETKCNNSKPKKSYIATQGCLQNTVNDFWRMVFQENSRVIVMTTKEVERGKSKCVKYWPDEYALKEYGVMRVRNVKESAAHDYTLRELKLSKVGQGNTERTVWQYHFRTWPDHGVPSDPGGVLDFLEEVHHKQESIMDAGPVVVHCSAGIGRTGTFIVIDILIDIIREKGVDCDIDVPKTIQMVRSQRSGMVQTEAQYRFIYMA
Summary of the method: (§1)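 Human catalytic domains were His-tagged, expressed in E. coli BL21(DE3) with 0.4 mM IPTG overnight at 20 °C, and purified under native conditions. The pNPP hydrolysis buffer was 10 mM NaAc-HAc, 1 mM EDTA, 1 mM DTT, pH 5.5, with 0.1 vol % test compound or DMSO at 37 °C. A405 was read every 20 s for 30 min.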

LYP = target: T2, LYP (Homo sapiens, UniProt Q9Y2R2); assay: PTP activity assay; type: biochemical
T2 sequence (Q9Y2R2 24-289 limits assumed): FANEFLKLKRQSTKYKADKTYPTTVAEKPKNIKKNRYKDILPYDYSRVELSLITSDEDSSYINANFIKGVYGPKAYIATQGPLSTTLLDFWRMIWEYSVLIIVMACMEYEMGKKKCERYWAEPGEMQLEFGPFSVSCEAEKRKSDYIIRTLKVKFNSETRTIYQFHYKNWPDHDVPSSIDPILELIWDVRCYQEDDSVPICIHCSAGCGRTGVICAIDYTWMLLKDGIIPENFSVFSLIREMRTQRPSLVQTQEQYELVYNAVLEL
Summary of the method: as §1

SHP1 = target: T3, SHP1 (Homo sapiens, UniProt P29350); assay: PTP activity assay; type: biochemical; conditions: for inhibition type (Lineweaver–Burk plot), SHP1: Lineweaver–Burk plot analysis
T3 sequence (P29350 244-515 limits assumed): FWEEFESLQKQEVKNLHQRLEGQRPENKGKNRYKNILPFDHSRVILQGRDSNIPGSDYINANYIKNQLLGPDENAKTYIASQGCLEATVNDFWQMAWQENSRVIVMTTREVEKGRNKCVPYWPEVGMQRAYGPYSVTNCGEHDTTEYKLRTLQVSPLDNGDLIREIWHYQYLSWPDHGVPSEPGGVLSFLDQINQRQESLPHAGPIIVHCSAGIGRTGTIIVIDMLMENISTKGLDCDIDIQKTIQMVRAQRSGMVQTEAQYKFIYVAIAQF
Summary of the method: as §1

MCF7 cells [1] = assay: MTT assay, MCF7 cell proliferation; type: cell-based; conditions: Homo sapiens, MCF7, 24 h, read-out: IC50, MCF7 cell proliferation
Summary of the method: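 MCF7 cells were grown in DMEM or RPMI-1640 with 10% FBS at 37 °C and 5% CO2, then seeded in 96-well plates. Test compound was added at various amounts, with DMSO as vehicle, for 24 h. MTT (5 mg/mL stock) was added for 4 h, then SDS-HCl overnight. A570 was read and IC50 calculated by the plate reader. Values are mean ± SD of triplicate assays.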

p-ERK = assay: Western blotting of ERK phosphorylation in MCF7 cells; type: cell-based, Human; conditions: MCF7 cells, 1.5, 7.5 and 15 μM, 24 h
Summary of the method: (§2)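 MCF7 cells were treated for 24 h with 0, 1.5, 7.5 or 15 μM test compound. Lysates were immunoblotted with antibodies to c-JUN, p-ERK and total ERK, with GAPDH as internal control.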

MCF7 cells [2] = assay: RNA sequencing assay of treated MCF7 cells; type: cell-based, Human; conditions: vs control, three repeats
Summary of the method: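 MCF7 cells were treated with test compound alongside a control group, three repeats per group. Libraries were prepared with NEBNext Ultra and sequenced on an Illumina HiSeq. Differential expression used DESeq/Cuffdiff with cutoffs of log2 fold change >1 or […], Q value <0.05 and FPKM >1.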

STEP = target: T4, STEP (Homo sapiens, UniProt P54829); assay: PTP activity assay; type: biochemical
T4 sequence (P54829 300-555 limits assumed): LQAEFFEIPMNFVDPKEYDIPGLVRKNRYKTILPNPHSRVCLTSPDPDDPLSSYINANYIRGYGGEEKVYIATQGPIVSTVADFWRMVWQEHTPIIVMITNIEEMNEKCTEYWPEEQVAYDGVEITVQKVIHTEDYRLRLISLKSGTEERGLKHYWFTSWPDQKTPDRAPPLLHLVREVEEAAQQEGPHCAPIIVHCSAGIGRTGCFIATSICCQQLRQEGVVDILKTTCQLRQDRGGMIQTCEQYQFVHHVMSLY
Summary of the method: as §1

PTP1B = target: T5, PTP1B (Homo sapiens, UniProt P18031); assay: PTP activity assay; type: biochemical; conditions: for inhibition type (Lineweaver–Burk plot), PTP1B: Lineweaver–Burk plot analysis
T5 sequence (P18031 3-277 limits assumed): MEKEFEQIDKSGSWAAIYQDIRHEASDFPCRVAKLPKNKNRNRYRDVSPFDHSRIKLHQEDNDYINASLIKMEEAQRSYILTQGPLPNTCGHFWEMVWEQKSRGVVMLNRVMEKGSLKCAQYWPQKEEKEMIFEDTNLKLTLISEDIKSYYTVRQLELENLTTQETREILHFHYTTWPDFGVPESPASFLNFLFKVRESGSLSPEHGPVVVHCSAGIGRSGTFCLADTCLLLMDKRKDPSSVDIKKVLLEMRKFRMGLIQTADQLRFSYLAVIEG
Summary of the method: as §1

MCF7 cells [3] = assay: Colony formation assay; type: cell-based, Human; conditions: 0.15, 0.45 and 0.75 μM, 6 days
c-JUN = assay: Western blotting of c-JUN in MCF7 cells; type: cell-based, Human; conditions: MCF7 cells, 1.5, 7.5 and 15 μM, 24 h
Summary of the method: as §2

Structure (SMILES) | IC50 (SHP2) [µM] | inhibition type (Lineweaver–Burk plot), SHP2 (SHP2) | IC50 (LYP) [µM] | IC50 (SHP1) [µM] | inhibition type (Lineweaver–Burk plot), SHP1 (SHP1) | IC50 (MCF7 cells [1]) [µM] | ERK phosphorylation (western blot) (p-ERK) | CXCL2 log 2 fold change (MCF7 cells [2]) | CXCL3 log 2 fold change (MCF7 cells [2]) | CXCL8 log 2 fold change (MCF7 cells [2]) | CXCL10 log 2 fold change (MCF7 cells [2]) | DDIT3 log 2 fold change (MCF7 cells [2]) | GADD45A log 2 fold change (MCF7 cells [2]) | IFI16 log 2 fold change (MCF7 cells [2]) | IFI27 log 2 fold change (MCF7 cells [2]) | IL1A log 2 fold change (MCF7 cells [2]) | IL1B log 2 fold change (MCF7 cells [2]) | IL6 log 2 fold change (MCF7 cells [2]) | IL18 log 2 fold change (MCF7 cells [2]) | IL24 log 2 fold change (MCF7 cells [2]) | other results
CC(=O)OC[C@]12Oc3ccc(-c4ccc(O)c5c4O[C@@]4(COC(C)=O)C(=C(O)C[C@@H](C)[C@H]4OC(C)=O)C5=O)c(O)c3C(=O)C1=C(O)C[C@@H](C)[C@H]2OC(C)=O [PXB, Phomoxanthone B] | 11.9 ± 3.02 | noncompetitive inhibitors | > 150 | 32.1 ± 3.74 | competitive inhibitors | 16.2 ± 2.59 | increased ERK phosphorylation | 3.19 | 1.58 | 5.22 | 5.96 | 2.92 | 1.39 | 1.15 | 4.02 | 4.87 | 3.23 | 3.98 | 1.73 | 7.08 | IL32 log 2 fold change (MCF7 cells [2]): 1.56; IL33 log 2 fold change (MCF7 cells [2]): 4.82; IRF1 log 2 fold change (MCF7 cells [2]): 1.34; IRF7 log 2 fold change (MCF7 cells [2]): 2.53; JUN log 2 fold change (MCF7 cells [2]): 3.16; NFKB2 log 2 fold change (MCF7 cells [2]): 1.69; RELB log 2 fold change (MCF7 cells [2]): 2.51; XAF1 log 2 fold change (MCF7 cells [2]): 4.41; IC50 (STEP): > 150 µM; IC50 (PTP1B): 14.3 ± 2.2 µM; inhibition type (Lineweaver–Burk plot), PTP1B (PTP1B): noncompetitive inhibitors; colony formation of MCF7 cells (MCF7 cells [3]): significantly reduced the colony formation; JUN protein expression (western blot) (c-JUN): upregulated the JUN protein expression
CC(=O)OC[C@]12Oc3c(-c4ccc(O)c5c4O[C@@]4(COC(C)=O)C(=C(O)C[C@@H](C)[C@H]4OC(C)=O)C5=O)ccc(O)c3C(=O)C1=C(O)C[C@@H](C)[C@H]2OC(C)=O [PXA, Phomoxanthone A] | 20.5 ± 4.45 | noncompetitive inhibitors | > 150 | 36.5 ± 2.02 | competitive inhibitors | 16.4 ± 1.96 | increased ERK phosphorylation | 3.24 | 1.65 | 5.45 | 6.84 | 2.87 | 1.41 | 1.18 | 4.22 | 4.78 | 3.30 | 4.00 | 1.78 | 6.37 | IL32 log 2 fold change (MCF7 cells [2]): 1.57; IL33 log 2 fold change (MCF7 cells [2]): 4.45; IRF1 log 2 fold change (MCF7 cells [2]): 1.50; IRF7 log 2 fold change (MCF7 cells [2]): 2.76; JUN log 2 fold change (MCF7 cells [2]): 3.32; NFKB2 log 2 fold change (MCF7 cells [2]): 1.62; RELB log 2 fold change (MCF7 cells [2]): 2.43; XAF1 log 2 fold change (MCF7 cells [2]): 4.83; IC50 (STEP): > 150 µM; IC50 (PTP1B): 13 ± 1.13 µM; inhibition type (Lineweaver–Burk plot), PTP1B (PTP1B): noncompetitive inhibitors; colony formation of MCF7 cells (MCF7 cells [3]): significantly reduced the colony formation; JUN protein expression (western blot) (c-JUN): upregulated the JUN protein expression
O=c1[nH]cc(F)c(=O)[nH]1 [5-fluorouracil, reference compound] | – | – | – | – | – | 25.1 ± 8.8 | – | – | – | – | – | – | – | – | – | – | – | – | – | – | –
